# Results reported in ChEMBL document CHEMBL5724801, “EUbOPEN Chemogenomics Library - Multiplex” (2024).
# Several values for one entry are separate records, joined by “and”; a condition that tells them apart may be missing. Equal values may be shown once.
# System: HEK-293T
# Assay: Multiplex assay against HEK293T
# Assay type: toxicity, cell-based
# Conditions: human
# Outline: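 Hoechst33342, BioTracker Green Microtubule Cytoskeleton Dye, MitoTracker Red and Annexin V Alexa Fluor 680 were added to live cells at seeding, and imaging on a CQ1 microscope at 37°C and 5% CO2 followed compound addition. Gating by CellPathfinder machine learning separated cells into Hoechst high-intensity objects or normal cells, then normal cells into healthy, pyknosed or fragmented nuclei, then pyknosed cells into mitotic or apoptotic. Per cents of healthy-nucleus cells are reported for the tubulin, mitochondrial-mass and membrane-permeability phenotypes.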
# [1] = 12 h, 1 µM, compound concentration 1 uM
# [2] = 12 h, 10 µM, compound concentration 10 uM
# [3] = 24 h, 1 µM, compound concentration 1 uM
# [4] = 24 h, 10 µM, compound concentration 10 uM
# [5] = 48 h, 1 µM, compound concentration 1 uM
# [6] = 48 h, 10 µM, compound concentration 10 uM
structure (smiles),measurement,setting,value
CCc1cc2cc(NS(=O)(=O)c3ccc(C#N)cc3)ccc2n(CC)c1=O,Population Apoptotic (%),[1],43% and 40%
same,Population Fragmented Nuclei (%),[1],8% and 7%
same,Population Healthy Nuclei (%),[1],78%
same,Population Hoechst High Intensity Objects (%),[1],9% and 7%
same,Population Membrane Permeable-Phenotype (%),[1],0%
same,Population Mitochondria Different-Phenotype (%),[1],37% and 64%
same,Population Mitotic Cells (%),[1],56% and 59%
same,Population Normal (%),[1],90% and 92%
same,Population Pyknosed Nuclei (%),[1],12% and 14%
same,Population Tubulin-Different-Phenotype (%),[1],28% and 29%
same,Total Cell Count,[1],411 and 338
same,Population Apoptotic (%),[2],38% and 65%
same,Population Fragmented Nuclei (%),[2],7% and 6%
same,Population Healthy Nuclei (%),[2],80% and 69%
same,Population Hoechst High Intensity Objects (%),[2],7% and 16%
same,Population Membrane Permeable-Phenotype (%),[2],0%
same,Population Mitochondria Different-Phenotype (%),[2],47% and 71%
same,Population Mitotic Cells (%),[2],61% and 34%
same,Population Normal (%),[2],92% and 83%
same,Population Pyknosed Nuclei (%),[2],12% and 23%
same,Population Tubulin-Different-Phenotype (%),[2],48% and 41%
same,Total Cell Count,[2],404 and 291
same,Population Apoptotic (%),[3],29% and 43%
same,Population Fragmented Nuclei (%),[3],8% and 7%
same,Population Healthy Nuclei (%),[3],80% and 84%
same,Population Hoechst High Intensity Objects (%),[3],5%
same,Population Membrane Permeable-Phenotype (%),[3],1% and 0%
same,Population Mitochondria Different-Phenotype (%),[3],19% and 44%
same,Population Mitotic Cells (%),[3],70% and 56%
same,Population Normal (%),[3],94%
same,Population Pyknosed Nuclei (%),[3],11% and 7%
same,Population Tubulin-Different-Phenotype (%),[3],18% and 22%
same,Total Cell Count,[3],510 and 403
same,Population Apoptotic (%),[4],33% and 63%
same,Population Fragmented Nuclei (%),[4],9% and 10%
same,Population Healthy Nuclei (%),[4],80% and 73%
same,Population Hoechst High Intensity Objects (%),[4],6% and 17%
same,Population Membrane Permeable-Phenotype (%),[4],0% and 1%
same,Population Mitochondria Different-Phenotype (%),[4],36% and 58%
same,Population Mitotic Cells (%),[4],66% and 36%
same,Population Normal (%),[4],93% and 82%
same,Population Pyknosed Nuclei (%),[4],10% and 16%
same,Population Tubulin-Different-Phenotype (%),[4],32% and 29%
same,Total Cell Count,[4],478 and 332
same,Population Apoptotic (%),[5],30% and 38%
same,Population Fragmented Nuclei (%),[5],11% and 14%
same,Population Healthy Nuclei (%),[5],81% and 79%
same,Population Hoechst High Intensity Objects (%),[5],2% and 4%
same,Population Membrane Permeable-Phenotype (%),[5],1%
same,Population Mitochondria Different-Phenotype (%),[5],11% and 23%
same,Population Mitotic Cells (%),[5],69% and 61%
same,Population Normal (%),[5],97% and 95%
same,Population Pyknosed Nuclei (%),[5],6% and 5%
same,Population Tubulin-Different-Phenotype (%),[5],13% and 12%
same,Total Cell Count,[5],878 and 608
same,Population Apoptotic (%),[6],26% and 47%
same,Population Fragmented Nuclei (%),[6],14% and 16%
same,Population Healthy Nuclei (%),[6],78% and 73%
same,Population Hoechst High Intensity Objects (%),[6],4% and 10%
same,Population Membrane Permeable-Phenotype (%),[6],1%
same,Population Mitochondria Different-Phenotype (%),[6],23% and 40%
same,Population Mitotic Cells (%),[6],73% and 52%
same,Population Normal (%),[6],95% and 89%
same,Population Pyknosed Nuclei (%),[6],6% and 9%
same,Population Tubulin-Different-Phenotype (%),[6],20% and 23%
same,Total Cell Count,[6],734 and 383
Cc1cc(C(C#N)c2ccc(Cl)cc2)c(Cl)cc1NC(=O)c1cc(I)cc(I)c1O (stereo not given) [CLOSANTEL],Population Apoptotic (%),[1],6.57% and 5.41%
same,Population Fragmented Nuclei (%),[1],3.34% and 0.56%
same,Population Hoechst High Intensity Objects (%),[1],0%
same,Population Membrane Permeable-Phenotype (%),[1],1.66% and 0%
same,Population Mitotic Cells (%),[1],93.43% and 94.59%
same,Population Normal (%),[1],100%
same,Population Pyknosed Nuclei (%),[1],41.64% and 82.22%
same,Total Cell Count,[1],329 and 180
same,Population Apoptotic (%),[2],9.49% and 11.94%
same,Population Fragmented Nuclei (%),[2],1.44% and 2.52%
same,Population Hoechst High Intensity Objects (%),[2],0.29% and 0%
same,Population Membrane Permeable-Phenotype (%),[2],0%
same,Population Mitotic Cells (%),[2],90.51% and 88.06%
same,Population Normal (%),[2],99.71% and 100%
same,Population Pyknosed Nuclei (%),[2],39.37% and 84.28%
same,Total Cell Count,[2],349 and 159
same,Population Apoptotic (%),[3],9.09% and 12.78%
same,Population Fragmented Nuclei (%),[3],2.28% and 0.53%
same,Population Healthy Nuclei (%),[3],72.62% and 29.1%
same,Population Hoechst High Intensity Objects (%),[3],0.19% and 0%
same,Population Membrane Permeable-Phenotype (%),[3],1.05% and 0%
same,Population Mitochondria Different-Phenotype (%),[3],12.3% and 16.36%
same,Population Mitotic Cells (%),[3],90.91% and 87.22%
same,Population Normal (%),[3],99.81% and 100%
same,Population Pyknosed Nuclei (%),[3],25.1% and 70.37%
same,Population Tubulin-Different-Phenotype (%),[3],11.78% and 10.91%
same,Total Cell Count,[3],527 and 189
same,Population Apoptotic (%),[4],21.1% and 18.35%
same,Population Fragmented Nuclei (%),[4],2.28% and 2.25%
same,Population Healthy Nuclei (%),[4],75.1% and 36.52%
same,Population Hoechst High Intensity Objects (%),[4],0.21% and 2.73%
same,Population Membrane Permeable-Phenotype (%),[4],0.83% and 1.54%
same,Population Mitochondria Different-Phenotype (%),[4],12.15% and 7.69%
same,Population Mitotic Cells (%),[4],78.9% and 81.65%
same,Population Normal (%),[4],99.79% and 97.27%
same,Population Pyknosed Nuclei (%),[4],22.61% and 61.24%
same,Population Tubulin-Different-Phenotype (%),[4],3.04% and 9.23%
same,Total Cell Count,[4],483 and 183
same,Population Apoptotic (%),[5],9.63% and 18.42%
same,Population Fragmented Nuclei (%),[5],3.24% and 1.21%
same,Population Healthy Nuclei (%),[5],87.05% and 68.15%
same,Population Hoechst High Intensity Objects (%),[5],0% and 0.8%
same,Population Membrane Permeable-Phenotype (%),[5],4.96% and 1.78%
same,Population Mitochondria Different-Phenotype (%),[5],11.57% and 23.67%
same,Population Mitotic Cells (%),[5],90.37% and 81.58%
same,Population Normal (%),[5],100% and 99.2%
same,Population Fragmented Nuclei (%),[6],2.8% and 1.44%
same,Population Healthy Nuclei (%),[6],87.9% and 66.19%
same,Population Hoechst High Intensity Objects (%),[6],0.07% and 0%
same,Population Membrane Permeable-Phenotype (%),[6],1.34% and 0.54%
same,Population Mitochondria Different-Phenotype (%),[6],8.23% and 21.74%
same,Population Mitotic Cells (%),[6],96.03% and 80%
same,Population Normal (%),[6],99.93% and 100%
CCCCC1=NC2(CCCC2)C(=O)N1Cc1ccc(-c2ccccc2-c2nnn[nH]2)cc1 [IRBESARTAN],Population Apoptotic (%),[1],24% and 28%
same,Population Fragmented Nuclei (%),[1],9% and 8%
same,Population Healthy Nuclei (%),[1],79% and 78%
same,Population Hoechst High Intensity Objects (%),[1],9% and 4%
same,Population Membrane Permeable-Phenotype (%),[1],0%
same,Population Mitochondria Different-Phenotype (%),[1],34% and 63%
same,Population Mitotic Cells (%),[1],75% and 71%
same,Population Normal (%),[1],91% and 95%
same,Population Pyknosed Nuclei (%),[1],10% and 12%
same,Population Tubulin-Different-Phenotype (%),[1],17% and 20%
same,Total Cell Count,[1],500 and 353
same,Population Apoptotic (%),[2],50% and 56%
same,Population Fragmented Nuclei (%),[2],7% and 6%
same,Population Healthy Nuclei (%),[2],70% and 78%
same,Population Hoechst High Intensity Objects (%),[2],5% and 13%
same,Population Membrane Permeable-Phenotype (%),[2],2% and 0%
same,Population Mitochondria Different-Phenotype (%),[2],46% and 66%
same,Population Mitotic Cells (%),[2],50% and 43%
same,Population Normal (%),[2],94% and 86%
same,Population Pyknosed Nuclei (%),[2],22% and 15%
same,Population Tubulin-Different-Phenotype (%),[2],50% and 33%
same,Total Cell Count,[2],219 and 351
same,Population Apoptotic (%),[3],31% and 34%
same,Population Fragmented Nuclei (%),[3],9%
same,Population Healthy Nuclei (%),[3],79% and 80%
same,Population Hoechst High Intensity Objects (%),[3],4% and 7%
same,Population Membrane Permeable-Phenotype (%),[3],0%
same,Population Mitochondria Different-Phenotype (%),[3],24% and 45%
same,Population Mitotic Cells (%),[3],68% and 65%
same,Population Normal (%),[3],95% and 92%
same,Population Pyknosed Nuclei (%),[3],10% and 9%
same,Population Tubulin-Different-Phenotype (%),[3],15% and 14%
same,Total Cell Count,[3],625 and 456
same,Population Apoptotic (%),[4],27% and 41%
same,Population Fragmented Nuclei (%),[4],6% and 11%
same,Population Healthy Nuclei (%),[4],77%
same,Population Hoechst High Intensity Objects (%),[4],3% and 10%
same,Population Membrane Permeable-Phenotype (%),[4],1% and 0%
same,Population Mitochondria Different-Phenotype (%),[4],37% and 49%
same,Population Mitotic Cells (%),[4],72% and 58%
same,Population Normal (%),[4],96% and 89%
same,Population Pyknosed Nuclei (%),[4],15% and 11%
same,Population Tubulin-Different-Phenotype (%),[4],32% and 22%
same,Total Cell Count,[4],287 and 434
same,Population Apoptotic (%),[5],29% and 23%
same,Population Fragmented Nuclei (%),[5],11% and 9%
same,Population Healthy Nuclei (%),[5],81% and 84%
same,Population Hoechst High Intensity Objects (%),[5],3% and 2%
same,Population Membrane Permeable-Phenotype (%),[5],0% and 1%
same,Population Mitochondria Different-Phenotype (%),[5],21% and 19%
same,Population Mitotic Cells (%),[5],70% and 76%
same,Population Normal (%),[5],96% and 97%
same,Population Pyknosed Nuclei (%),[5],7% and 6%
same,Population Tubulin-Different-Phenotype (%),[5],15% and 8%
same,Total Cell Count,[5],958 and 705
same,Population Apoptotic (%),[6],25% and 46%
same,Population Fragmented Nuclei (%),[6],15% and 12%
same,Population Healthy Nuclei (%),[6],75% and 80%
same,Population Hoechst High Intensity Objects (%),[6],1% and 3%
same,Population Membrane Permeable-Phenotype (%),[6],0%
same,Population Mitochondria Different-Phenotype (%),[6],21% and 26%
same,Population Mitotic Cells (%),[6],75% and 53%
same,Population Normal (%),[6],98% and 96%
same,Population Pyknosed Nuclei (%),[6],9% and 6%
same,Population Tubulin-Different-Phenotype (%),[6],15%
same,Total Cell Count,[6],473 and 684
